Assay results published in ChEMBL document CHEMBL1143056, “Enhanced substituted resorcinol hydrophobicity augments tyrosinase inhibition potency” (J Med Chem, 2007).
pIC50: −log10 of the molar value.

Key:
Tyrosinase = target: T1, Tyrosinase (Agaricus bisporus, UniProt O42713); experiment: Inhibition of mushroom tyrosinase
T1 sequence (O42713 whole entry): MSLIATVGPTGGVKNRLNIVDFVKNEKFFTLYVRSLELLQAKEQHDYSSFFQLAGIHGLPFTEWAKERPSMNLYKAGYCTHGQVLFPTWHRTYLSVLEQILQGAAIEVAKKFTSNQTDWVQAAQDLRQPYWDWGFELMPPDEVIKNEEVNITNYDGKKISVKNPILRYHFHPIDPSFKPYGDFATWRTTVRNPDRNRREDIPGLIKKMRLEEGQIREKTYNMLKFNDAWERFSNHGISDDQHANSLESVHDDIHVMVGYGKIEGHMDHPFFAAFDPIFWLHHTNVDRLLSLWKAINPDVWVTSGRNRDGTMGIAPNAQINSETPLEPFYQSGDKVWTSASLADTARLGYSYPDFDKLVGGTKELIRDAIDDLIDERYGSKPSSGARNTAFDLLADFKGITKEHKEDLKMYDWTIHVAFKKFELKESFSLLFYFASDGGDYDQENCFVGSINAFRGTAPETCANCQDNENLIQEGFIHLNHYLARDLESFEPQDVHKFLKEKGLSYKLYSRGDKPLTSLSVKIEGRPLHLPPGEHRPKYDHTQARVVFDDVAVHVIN
How it was run: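 Wells held 50 mM potassium phosphate pH 6.5, tyrosinase at 50 units/mL final and inhibitor in absolute ethanol (5-100 µM final). After 10 min at 25 °C, L-tyrosine was added to 1 mM. Absorbance at 450 nm was read every 5 min against an ethanol-only control. IC50 was taken from the linear zone at 20 min.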

[1] = target: T2, Tyrosinase (Agaricus bisporus) (UniProt O42713); experiment: Inhibition of mushroom tyrosinase at 10 uM for 10 min pre-incubated before addition of tyrosine
T2 sequence (whole entry): T1 sequence (O42713 whole entry)

[2] = target: T2, Tyrosinase (Agaricus bisporus); experiment: Inhibition of mushroom tyrosinase at 0.3 uM for 10 min pre-incubated before addition of tyrosine
[3] = target: T2, Tyrosinase (Agaricus bisporus); experiment: Inhibition of mushroom tyrosinase at 0.3 uM for 10 min preincubated before addition of 1 mM tyrosine
[4] = target: T2, Tyrosinase (Agaricus bisporus); experiment: Inhibition of mushroom tyrosinase at 0.3 uM for 10 min pre-incubated before addition of 3.75 mM tyrosine

O=C(O)CCc1ccc(O)cc1O
pIC50 (Tyrosinase): 5.73 | inhibition [1]: 80%

CCOC(=O)CCc1ccc(O)cc1O
pIC50 (Tyrosinase): 6.66

CC(C)(C)COC(=O)CCc1ccc(O)cc1O
pIC50 (Tyrosinase): 6.74

CC(C)(C)OC(=O)CCc1ccc(O)cc1O
pIC50 (Tyrosinase): 4.83

CC(C)OC(=O)CCc1ccc(O)cc1O
pIC50 (Tyrosinase): 7.15

CCC(C)(C)C(OC(=O)CCc1ccc(O)cc1O)C(C)(C)CC
pIC50 (Tyrosinase): 6.82 | inhibition [2]: 80% | inhibition [3]: 97% | inhibition [4]: 86%

CCCCCCCCOC(=O)CCc1ccc(O)cc1O
pIC50 (Tyrosinase): 6.15
